Compound activity as filed in PubChem.
Rows were chosen to be rich in hits. Some 3.5% of all compounds tested hit in one or more screens of this group.
HTRA1 inh: HTRA1 (human) protease inhibition. Q92743. recombinant HTRA1, FP-rhodamine activity-based probe, fluorescence polarization. inhibition, % at 5.96 µM. 0.5% of 340,000 active; in the data active = inhibition above about 36%
rCAG RNA binder: binds r(CAG) RNA repeats; inhibition, % at 3 µM; AID 651821; 1.3% of 370,000 active; r(CAG) RNA repeat, TO-PRO-1 dye displacement fluorescence;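 active = inhibition above the plate cutoff, the mean of all test compounds on that plate plus 3 SD, cut at about 35% in these data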;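 also: higher means more dye released from RNA so lower well fluorescence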
SIAE primary: human SIAE inhibition, primary screen | Q9HAT2 | SIAE FP-Rh probe binding, fluorescence polarization | inhibition, % at 9.66 µM | 0.69% of 370,000 active;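 active = inhibition above a cutoff: mean of compounds within the control limits plus 3 SD of those, cut at about 17% in these data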
Target sequence (Q9HAT2 whole entry, looked up): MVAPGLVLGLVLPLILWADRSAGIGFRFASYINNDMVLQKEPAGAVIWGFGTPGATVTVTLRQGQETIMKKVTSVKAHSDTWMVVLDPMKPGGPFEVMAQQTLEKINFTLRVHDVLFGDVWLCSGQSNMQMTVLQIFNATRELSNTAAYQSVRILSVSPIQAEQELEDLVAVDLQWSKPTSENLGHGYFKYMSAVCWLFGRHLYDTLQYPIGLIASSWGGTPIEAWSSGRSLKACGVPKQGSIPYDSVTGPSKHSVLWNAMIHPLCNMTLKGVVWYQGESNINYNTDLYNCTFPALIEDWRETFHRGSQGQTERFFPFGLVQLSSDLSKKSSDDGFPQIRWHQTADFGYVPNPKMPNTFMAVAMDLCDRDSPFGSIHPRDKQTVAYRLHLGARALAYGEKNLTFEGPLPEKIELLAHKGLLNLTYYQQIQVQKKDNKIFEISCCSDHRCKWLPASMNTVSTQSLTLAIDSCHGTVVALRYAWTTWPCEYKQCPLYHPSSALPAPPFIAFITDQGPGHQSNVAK
TCR-CD3 inh: inhibitors of human TCR-CD3 interaction; TAMRA-labeled TCR probe fluorescence, biochemical; inhibition, % at 9.4 µM; 0.37% of 360,000 active; in the data active = inhibition above about 19%;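 also: recombinant mutant TCR 2C K166C tagged with TAMRA read by polarization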
mABHD4 FP: inhibits mouse alpha/beta hydrolase domain 4 | Q8VD66 | purified mABHD4, FP-Rh probe fluorescence polarization | inhibition, % at 8.92 µM | 0.54% of 370,000 active;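 active = inhibition exceeding the mean over every tested compound plus 3 SD, cut at about 30% in these data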
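Assay system: wild-type mouse ABHD4 protein; compound: single nominal dose of 8.92 µM, 0.89% DMSO final; schedule: 45 min + 60 min at 25 °C; measured by: FP readout, ex 525 nm / em 598 nm; evaluation: % inhibition of FP-Rh probe binding versus controls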
PRMT1 FP inh: PRMT1 (human) inhibition, primary screen; Q99873; recombinant PRMT1, activity-based probe fluorescence polarization; inhibition, % at 2.79 µM; 1.3% of 370,000 active; AID 652257;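 active = inhibition above about 21% made by adding two undisclosed values, limit read from the data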
Numbers stand for hits; . = inactive; / = no result shown.

SMILES	HTRA1 inh	rCAG RNA binder	SIAE primary	TCR-CD3 inh	mABHD4 FP	PRMT1 FP inh
CC(C)[C@@H](NC(=O)OC(C)(C)C)c1cc(C(=O)c2c(-c3ccccc3)[nH]c3ccccc23)c(N)s1	/	.	.	.	.	23
CCCOc1ccc(C2C(C(=O)c3cc4ccccc4o3)=C(O)C(=O)N2c2cc(C)on2)cc1 (stereo not drawn)	.	.	.	.	.	.
CCC(CC)NC(=O)O[C@H]1CC[C@@]23CCCN2C(=O)CCC[C@H]3[C@H]1C	/	/	.	/	.	.
O=c1oc2ccc(NS(=O)(=O)c3cccc4cccnc34)cc2s1	.	.	.	.	.	77.1
O=S1(=O)c2ccc(N3CCN(Cc4ccccc4F)CC3)cc2Oc2ccccc2CN1Cc1cn(Cc2ccccc2C(F)(F)F)nn1	/	.	.	/	.	.
O=C(CCCCCN1C(=O)C2C3C=CC(C3)C2C1=O)Nc1cc(F)cc(F)c1 (stereo not drawn)	/	.	.	/	.	.
CCCCC(=O)Nc1ccc(C(=O)NCC2COc3ccccc3O2)cc1 (stereo not drawn)	/	.	.	/	.	.
Cn1c(=S)c2[nH]c(SCCN)nc2n(C)c1=O	.	.	.	.	39	.
COc1cc(OC)c(NC(=O)CN(C)S(=O)(=O)c2ccc3[nH]c(=O)oc3c2)cc1Cl	.	.	.	20	.	.
COc1cc(/C=C2/N=C(c3ccccc3)OC2=O)c(F)cc1OCc1ccccc1	.	40	.	.	.	.
CCN1CCN(c2cc(N3CCN(C(=O)c4ccco4)CC3)c3c4c(onc24)-c2ccccc2C3=O)CC1	70	/	/	/	/	/
O=c1[nH]c2cc(Br)c(Br)nc2[nH]1	/	.	.	/	.	.
CCN(CCNC(=O)[C@H]1C=C(OC)C(=O)C[C@H](c2ccccc2)[C@H]1C)C(C)=O	/	.	.	/	.	.
COc1ccc(Cn2c(C)nc3c(c2=O)c2nc4ccccc4nc2n3Cc2ccco2)cc1	.	.	.	.	.	40
CN(C)c1ccc(C(=S)N2CCN(c3ccc([N+](=O)[O-])cc3)CC2)cc1	.	.	.	.	.	22.6
Cc1noc(NS(=O)(=O)c2ccc(NC(=O)/C=C/c3ccc(C(C)C)cc3)cc2)c1C	.	85.4	.	.	.	.
CN1CCc2c(sc3c2C(=O)NC(c2ccccn2)N3)C1 (stereo not drawn)	.	.	.	.	.	26.6
CC(OC(=O)c1ccc(NC(=O)CC#N)cc1)C(=O)Nc1ccc(Oc2ccccc2)cc1 (stereo not drawn)	.	.	.	35	.	.
C/C=C(\C)C(=O)OC1CC(C)(C)C[C@H]2C3=CC[C@@H]4[C@@]5(C)CCC(O[C@@H]6O[C@@H](C(=O)O)[C@@H](O)C(O[C@@H]7OC[C@H](O)[C@@H](O)[C@@H]7O[C@@H]7OC(CO)C(O)[C@@H](O)[C@@H]7O)C6O[C@@H]6OC(CO)C(O)C(O)C6O)[C@@](C)(CO)[C@@H]5CC[C@]4(C)[C@]3(C)CC(O)[C@@]12CO (stereo partly drawn)	.	44.9	.	.	.	.
CCCCCNC(=O)C(C1CC1)n1c(=O)c(-c2ccco2)nc2ccccc21 (stereo not drawn)	/	.	.	.	.	22.2
O=C(NC1CC1)c1c(O)c2ccccc2[nH]c1=O	.	.	.	.	.	.
CC(/C=N/n1c(-c2cc(C)[nH]n2)n[nH]c1=S)=C\c1ccco1	.	.	.	.	.	.
O=[N+]([O-])c1ccc(S(=O)(=O)Nc2ccc(-c3csc(-c4ccccc4)n3)cc2)cc1	/	79	.	.	.	.
Clc1ccc(C2=CC(c3ccco3)n3ncnc3N2)cc1 (stereo not drawn)	.	.	.	.	.	64.4
O=C(Nc1ccc(Br)cc1)c1cccc(S(=O)(=O)Nc2ccccn2)c1	.	.	.	.	.	.
SMILES	HTRA1 inh	rCAG RNA binder	SIAE primary	TCR-CD3 inh	mABHD4 FP	PRMT1 FP inh
Cc1ccc(-c2csc(/C(C#N)=C(\O)CCl)n2)cc1	.	35	.	.	.	.
CC(c1ccco1)N(C(=O)c1ccccc1NS(=O)(=O)c1cccc([N+](=O)[O-])c1)c1ccccn1 (stereo not drawn)	.	/	/	/	/	/
O=C(c1cc(Cl)cc(Cl)c1)N1CC[C@H]2[C@H](CCCN2Cc2ccc(F)cc2)C1	/	.	.	/	.	.
Cc1c(/C=N/NC(=O)c2ccc(O)cc2)c2ccccn2c1C(=O)c1ccc(F)cc1	.	.	.	.	.	.
NC(=S)Cc1nc(-c2ccccc2)cs1	.	.	.	.	.	.
O=C(O)c1ccc(Cn2cnc3scc(-c4ccccc4)c3c2=O)cc1	.	.	.	.	.	.
CSc1nnc2c(n1)C[C@H](c1ccccc1)[C@@H](C)[C@@H](C(=O)N1CCCC1)C2	/	.	.	/	.	.
O=C(O)Cc1sc(N/N=C\c2ccccc2)nc1-c1ccccc1	.	44	.	.	.	.
CC(=O)Nc1ccc(S(=O)(=O)Nc2nnc(Cc3ccc(Cl)cc3)s2)cc1	.	.	.	.	.	.
O=C(O)Cn1c2c(c3ccccc31)CSc1ccc(Cl)cc1-2	.	58	.	.	.	78
CCOc1ccc2[nH]c(=O)c(C(c3nnnn3Cc3ccco3)N3CCN(C)CC3)cc2c1 (stereo not drawn)	.	.	.	.	.	.
c1ccc(C2Nc3ccccc3-c3nc4ccccc4n32)cc1 (stereo not drawn)	.	.	.	.	.	.
CCOC(=O)Cc1nnc(NC(=O)Nc2ccccc2)s1	.	35	.	.	.	.
CNCc1ccccc1Sc1cccc(O)c1	.	.	.	.	.	.
CC(CCN1CCC(C(O)(c2ccccc2)c2ccccc2)CC1)Oc1ccc(OC(F)(F)F)cc1 (stereo not drawn)	/	.	.	/	.	.
CCc1cccc2cc3c(N)c(C(=O)Nc4ccc(S(=O)(=O)N5CCCC5)cc4)sc3nc12	.	.	27	.	.	.
O=c1c2cc(C(F)(F)F)ccc2sn1-c1ccccc1	.	.	.	.	.	70.7
O=C(OCC(=O)N1CCN(c2ccccc2)CC1)c1ccc2ncsc2c1	.	.	.	.	.	23
Cc1ccccc1NC(=O)OC1CCC12CCC(c1ccccc1)CC2 (stereo not drawn)	/	.	.	/	.	.
COc1cc(OC)cc(-c2nnc(SCc3ccc(C(=O)O)cc3)o2)c1	.	.	.	.	.	22
CCn1c(=O)c(C(=O)NNC(=O)c2ccccc2F)c(O)c2ccccc21	.	.	.	.	.	.
O=C(O)COc1ccc2c(c1)O/C(=C\c1ccco1)C2=O	.	.	.	.	.	24
